# Reference: ChEMBL document CHEMBL4393701, “Appendix A. dithioloquinolinethiones as new potential multitargeted antibacterial and antifungal agents: Synthesis, biological evaluation and molecular docking studies” (2019)
# Assays:
# [1] = test system: Bacillus cereus; assay: Antibacterial activity against Bacillus cereus clinical isolate after 24 hrs by iodonitrotetrazolium chloride dye based microdilution assay; type: functional
# Method in brief: (§1)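 Fresh overnight cultures adjusted spectrophotometrically to 1×10^5 CFU/mL, giving 1.0×10^4 CFU per well in tryptic soy broth. Compounds were dissolved in 5% DMSO and tested at 0.001-1.0 mg/ml by serial dilution; 5% DMSO was the negative control. After 24 h at 37 °C, 0.2 mg/mL INT solution was added for 30 min at 37 °C and OD read at 655 nm. MIC is the lowest concentration giving significant growth inhibition versus the positive control. Duplicates, repeated three times.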
# [2] = test system: Bacillus cereus; assay: Bactericidal activity against Bacillus cereus clinical isolate incubated for 24 hrs followed by re-plating on tryptic soy broth; type: functional
# Method in brief: (§2)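 Bacteria were grown in tryptic soy broth, 1.0×10^4 CFU per well, with compounds in 5% DMSO at 0.001-1.0 mg/ml for 24 h at 37 °C. Then 10 µL was subcultured into fresh TSB. MBC is the lowest concentration showing no growth after subculture, taken as 99.5% kill of the original inoculum. Duplicates, repeated three times.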
# [3] = test system: Micrococcus flavus; assay: Antibacterial activity against Micrococcus flavus ATCC 10240 after 24 hrs by iodonitrotetrazolium chloride dye based microdilution method; type: functional; conditions: ATCC 10240, 24 h; method in brief: as §1
# [4] = test system: Micrococcus flavus; assay: Bactericidal activity against Micrococcus flavus ATCC 10240 incubated for 24 hrs followed by re-plating on tryptic soy broth; type: functional; conditions: ATCC 10240, 24 h; method in brief: as §2
# [5] = test system: Staphylococcus aureus; assay: Antibacterial activity against Staphylococcus aureus ATCC 6538 after 24 hrs by iodonitrotetrazolium chloride dye based microdilution method; type: functional; conditions: ATCC 6538, 24 h; method in brief: as §1
# [6] = test system: Staphylococcus aureus; assay: Bactericidal activity against Staphylococcus aureus ATCC 6538 incubated for 24 hrs followed by re-plating on tryptic soy broth; type: functional; conditions: ATCC 6538, 24 h; method in brief: as §2
# [7] = test system: Listeria monocytogenes; assay: Antibacterial activity against Listeria monocytogenes NCTC 7973 after 24 hrs by iodonitrotetrazolium chloride dye based microdilution method; type: functional; conditions: NCTC 7973, 24 h; method in brief: as §1
# [8] = test system: Listeria monocytogenes; assay: Bactericidal activity against Listeria monocytogenes NCTC 7973 incubated for 24 hrs followed by re-plating on tryptic soy broth; type: functional; conditions: NCTC 7973, 24 h; method in brief: as §2
# [9] = test system: Enterobacter cloacae; assay: Antibacterial activity against Enterobacter cloacae clinical isolate after 24 hrs by iodonitrotetrazolium chloride dye based microdilution method; type: functional; method in brief: as §1
# [10] = test system: Enterobacter cloacae; assay: Bactericidal activity against Enterobacter cloacae incubated for 24 hrs followed by re-plating on tryptic soy broth; type: functional; method in brief: as §2
# [11] = test system: Pseudomonas aeruginosa; assay: Antibacterial activity against Pseudomonas aeruginosa ATCC 27853 after 24 hrs by iodonitrotetrazolium chloride dye based microdilution method; type: functional; conditions: ATCC 27853, 24 h; method in brief: as §1
# [12] = test system: Pseudomonas aeruginosa; assay: Bactericidal activity against Pseudomonas aeruginosa ATCC 27853 incubated for 24 hrs followed by re-plating on tryptic soy broth; type: functional; conditions: ATCC 27853, 24 h; method in brief: as §2
# [13] = test system: Salmonella typhimurium; assay: Antibacterial activity against Salmonella typhimurium ATCC 13311 after 24 hrs by iodonitrotetrazolium chloride dye based microdilution method; type: functional, Salmonella enterica subsp. enterica serovar Typhimurium; conditions: Salmonella enterica, ATCC 13311, 24 h; method in brief: as §1
# [14] = test system: Salmonella typhimurium; assay: Bactericidal activity against Salmonella typhimurium ATCC 13311 incubated for 24 hrs followed by re-plating on tryptic soy broth; type: functional, Salmonella enterica subsp. enterica serovar Typhimurium; conditions: Salmonella enterica, ATCC 13311, 24 h; method in brief: as §2
# [15] = test system: Escherichia coli; assay: Antibacterial activity against Escherichia coli ATCC 35210 after 24 hrs by iodonitrotetrazolium chloride dye based microdilution method; type: functional; conditions: ATCC 35210, 24 h; method in brief: as §1
# [16] = test system: Escherichia coli; assay: Bactericidal activity against Escherichia coli ATCC 35210 incubated for 24 hrs followed by re-plating on tryptic soy broth; type: functional; conditions: ATCC 35210, 24 h; method in brief: as §2
# [17] = test system: Aspergillus fumigatus; assay: Antifungal activity against Aspergillus fumigatus ATCC 1022 after 72 hrs by microdilution technique; type: functional; conditions: ATCC 1022, 72 h
# Method in brief: (§3)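 Spores were washed off malt agar with 0.85% saline containing 0.1% Tween 80 and adjusted to about 1.0×10^5 per well. Compounds in 5% DMSO were serially diluted (0.001-1.0 mg/ml) in malt broth with inoculum. Plates were shaken at 160 rpm for 72 h at 28 °C. MIC is the lowest concentration without visible growth under a binocular microscope. Three independent experiments in duplicate.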
# [18] = test system: Aspergillus fumigatus; assay: Fungicidal activity against Aspergillus fumigatus ATCC 1022 incubated for 72 hrs followed by sub-culturing on broth malt medium and measured after 72 hrs; type: functional; conditions: ATCC 1022, 72 h
# Method in brief: (§4)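 After 72 h exposure in malt broth, 2 µL from test wells was subcultured into wells holding 100 µL broth and incubated a further 72 h at 28 °C. MFC is the lowest concentration with no visible growth, taken as 99.5% kill of the original inoculum. Three independent experiments in duplicate.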
# [19] = test system: Aspergillus versicolor; assay: Antifungal activity against Aspergillus versicolor ATCC 11730 after 72 hrs by microdilution method; type: functional; conditions: ATCC 11730, 72 h; method in brief: as §3
# [20] = test system: Aspergillus versicolor; assay: Fungicidal activity against Aspergillus versicolor ATCC 11730 incubated for 72 hrs followed by sub-culturing on broth malt medium and measured after 72 hrs; type: functional; conditions: ATCC 11730, 72 h; method in brief: as §4
# [21] = test system: Aspergillus ochraceus; assay: Antifungal activity against Aspergillus ochraceus ATCC 12066 after 72 hrs by microdilution technique; type: functional; conditions: ATCC 12066, 72 h; method in brief: as §3
# [22] = test system: Aspergillus ochraceus; assay: Fungicidal activity against Aspergillus ochraceus ATCC 12066 incubated for 72 hrs followed by sub-culturing on broth malt medium and measured after 72 hrs; type: functional; conditions: ATCC 12066, 72 h; method in brief: as §4
# [23] = test system: Aspergillus niger; assay: Antifungal activity against Aspergillus niger ATCC 6275 after 72 hrs by microdilution technique; type: functional; conditions: ATCC 6275, 72 h; method in brief: as §3
# [24] = test system: Aspergillus niger; assay: Fungicidal activity against Aspergillus niger ATCC 6275 incubated for 72 hrs followed by sub-culturing on broth malt medium and measured after 72 hrs; type: functional; conditions: ATCC 6275, 72 h; method in brief: as §4
# [25] = test system: Trichoderma viride; assay: Antifungal activity against Trichoderma viride IAM 5061 after 72 hrs by microdilution technique; type: functional; conditions: IAM 5061, 72 h; method in brief: as §3
# [26] = test system: Trichoderma viride; assay: Fungicidal activity against Trichoderma viride IAM 5061 incubated for 72 hrs followed by sub-culturing on broth malt medium and measured after 72 hrs; type: functional; conditions: IAM 5061, 72 h; method in brief: as §4
# [27] = test system: Penicillium ochrochloron; assay: Antifungal activity against Penicillium ochrochloron ATCC 9112 after 72 hrs by microdilution technique; type: functional; conditions: ATCC 9112, 72 h; method in brief: as §3
# [28] = test system: Penicillium ochrochloron; assay: Fungicidal activity against Penicillium ochrochloron ATCC 9112 incubated for 72 hrs followed by sub-culturing on broth malt medium and measured after 72 hrs; type: functional; conditions: ATCC 9112, 72 h; method in brief: as §4
# [29] = Antifungal activity against Penicillium funiculosum ATCC 36839 after 72 hrs by microdilution technique; type: functional; conditions: Talaromyces pinophilus, ATCC 36839, 72 h; method in brief: as §3
# [30] = Fungicidal activity against Penicillium funiculosum ATCC 36839 incubated for 72 hrs followed by sub-culturing on broth malt medium and measured after 72 hrs; type: functional; conditions: Talaromyces pinophilus, ATCC 36839, 72 h; method in brief: as §4
# [31] = test system: Penicillium cyclopium; assay: Antifungal activity against Penicillium verrucosum var. cyclopium food isolate after 72 hrs by microdilution technique; type: functional; method in brief: as §3
# [32] = test system: Penicillium cyclopium; assay: Fungicidal activity against Penicillium verrucosum var. cyclopium food isolate incubated for 72 hrs followed by sub-culturing on broth malt medium and measured after 72 hrs; type: functional; method in brief: as §4
smiles,measurement,setting,value
COc1ccc2c(c1)-c1c(ssc1=S)C(C)(C)N2C(=O)CSc1nc2ccccc2s1,MIC,[1],29.8 µM
same,MBC,[2],59.7 µM
same,MIC,[3],29.8 µM
same,MBC,[4],59.7 µM
same,MIC,[5],29.8 µM
same,MBC,[6],59.7 µM
same,MIC,[7],29.8 µM
same,MBC,[8],59.7 µM
same,MIC,[9],29.8 µM
same,MBC,[10],59.7 µM
same,MIC,[11],29.8 µM
same,MBC,[12],59.7 µM
same,MIC,[13],29.8 µM
same,MBC,[14],59.7 µM
same,MIC,[15],29.8 µM
same,MBC,[16],59.7 µM
same,MIC,[17],1.59 ×10⁻² mM
same,MFC,[18],2.98 ×10⁻² mM
same,MIC,[19],1.59 ×10⁻² mM
same,MFC,[20],2.98 ×10⁻² mM
same,MIC,[21],1.59 ×10⁻² mM
same,MFC,[22],2.98 ×10⁻² mM
same,MIC,[23],1.59 ×10⁻² mM
same,MFC,[24],2.98 ×10⁻² mM
same,MIC,[25],0.8 ×10⁻² mM
same,MFC,[26],1.59 ×10⁻² mM
same,MIC,[27],0.4 ×10⁻² mM
same,MFC,[28],0.8 ×10⁻² mM
same,MIC,[29],1.59 ×10⁻² mM
same,MFC,[30],2.98 ×10⁻² mM
same,MIC,[31],1.59 ×10⁻² mM
same,MFC,[32],2.98 ×10⁻² mM
